Compound activity (PubChem)
A selection: hits, their analogues and other compounds. The true share with any hit is near 2.6%.
T cruzi inh: blocks replication of Trypanosoma cruzi; AID 1885; T. cruzi beta-gal in NIH3T3, luminescence, 90 h; 300,000 compounds, 1.4% hits; inhibition, % (no concentration beside the values);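 active = mean inhibition across valid replicates above about 55%, limit read from the data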;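 note: signal also drops with host cell toxicity which is not excluded here; higher percent means less beta-gal luminescence so fewer parasites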
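System: mouse NIH/3T3 fibroblasts infected with β-gal-expressing T. cruzi Tulahuen C4 / Input: NIH/3T3 cells, 5,000 per well / Buffer or medium: Low-serum DMEM with 2% FBS / Probe or stimulus: 5000 reporter trypomastigotes per well / Schedule: ≥90 h infection period, 3 h prior cell attachment / Measured by: GalScreen luminescence, 60 min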
CHT inh: inhibitors of human choline transporter CHT | Q9GZV3 | CHT-expressing cells, membrane potential dye, choline response; stronger effect = lower value | B-score at 10 µM | 310,000 compounds, 0.86% hits | AID 488975;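 active = B-score over 3 SD under the library average, and starting fluorescence ratio not unusually high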;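 note: choline stimulus applied at its EC90 after an EC20 pre-addition; B-score computed on integrated fluorescence ratio after choline addition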
Target sequence (Q9GZV3 whole entry, looked up): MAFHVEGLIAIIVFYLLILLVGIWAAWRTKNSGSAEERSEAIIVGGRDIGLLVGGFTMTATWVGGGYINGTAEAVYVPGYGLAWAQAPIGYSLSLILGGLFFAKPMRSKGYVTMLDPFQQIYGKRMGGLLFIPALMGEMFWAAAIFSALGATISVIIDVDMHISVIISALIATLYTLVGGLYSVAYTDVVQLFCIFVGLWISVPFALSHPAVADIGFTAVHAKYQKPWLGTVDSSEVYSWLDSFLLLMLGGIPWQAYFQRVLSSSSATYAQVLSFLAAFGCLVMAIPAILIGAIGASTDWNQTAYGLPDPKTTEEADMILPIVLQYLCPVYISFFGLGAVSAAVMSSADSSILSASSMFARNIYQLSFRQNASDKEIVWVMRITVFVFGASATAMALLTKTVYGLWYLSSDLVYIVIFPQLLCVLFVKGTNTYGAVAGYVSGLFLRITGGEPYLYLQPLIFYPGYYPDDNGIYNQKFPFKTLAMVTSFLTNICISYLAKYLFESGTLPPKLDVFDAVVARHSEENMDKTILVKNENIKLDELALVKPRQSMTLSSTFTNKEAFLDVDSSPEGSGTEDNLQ
PolyA inh: yeast polyadenylation inhibition | S. cerevisiae SKY197-pL101 polyadenylation reporter, beta-gal luminescence; efflux-impaired pdr1/pdr3 knockout yeast; score 100 = 6 SD above DMSO | activity score, % at 12 µM | 300,000 compounds, 0.02% hits;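 active = lowest replicate activity score at least 50, where 100 means six control SD above control mean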;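 note: yeast exposed to compound for 9 h at 30 °C; higher score means more reporter readthrough which indicates perturbed polyadenylation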
CHT PAM: allosterically activates the human high affinity choline transporter; 310,000 compounds, 0.49% hits; B-score at 10 µM; AID 488977; CHT-expressing cells, membrane potential dye, choline EC20; stronger effect = higher value; LV-AA mutant CHT in HEK293 cells; Q9GZV3;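 active = initial fluorescence not abnormally high and integrated response B-score, plate-corrected, over 3 SD above library mean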
CHT activ conf: confirmation of human choline transporter (CHT) activators; shares compounds with CHT PAM; CHT-expressing cells, membrane potential dye fluorescence (FDSS); % of choline EC20–EC90 response window; HEK293 expressing CHT LV-AA mutant; choline added at its EC20; activation, % at 10 µM; 2,500 compounds, 91% hits; AID 504833;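 active = primary screen active, with duplicate mean activation above negative control mean plus 3 SD, cut at about 11% in these data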
HEK293 MP dye: counter-screen for CHT activators: effect in parental HEK293 cells; shares compounds with CHT PAM; membrane potential dye fluorescence (FDSS); measured after EC20 choline addition; ratio readout change at 10 µM, hits read low; 2,500 compounds, 62% hits; AID 623908;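 active = duplicate-averaged ratio beyond 3 SD from buffer wells, up or down, though filed actives are nearly all decreases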
Hits are given with their value.

How did CCOc1ccc(Br)cc1S(=O)(=O)Nc1ncn[nH]1 do in these assays?
T cruzi inh: inactive; CHT inh: inactive; PolyA inh: inactive; CHT PAM: inactive

Results for COC(=O)c1cn(-c2ccc(Cl)cc2)c(=O)c2ccccc12 ?
T cruzi inh: inactive; CHT inh: inactive; PolyA inh: inactive; CHT PAM: inactive

How did CS(=O)(=O)N(CC(=O)N1CCOCC1)c1ccccc1Br do in these assays?
T cruzi inh: inactive; CHT inh: inactive; PolyA inh: inactive; CHT PAM: inactive

How did NC1CCN(c2c(F)cc3c(=O)c(C(=O)O)cn(C4CC4)c3c2Cl)C1 (stereo not given) do in these assays?
T cruzi inh: inactive; CHT inh: inactive; PolyA inh: inactive; CHT PAM: inactive; CHT activ conf: 18; HEK293 MP dye: -48

Results for CCOc1ncccc1C(=O)Nc1cccc(-c2nnc3n2CCCCC3)c1 ?
T cruzi inh: inactive; CHT inh: inactive; PolyA inh: inactive; CHT PAM: inactive

What do the screens show for `COC(=O)c1ccc(OC)c(CSc2nnc(COc3cccc(C)c3)o2)c1`?
T cruzi inh: inactive; CHT inh: inactive; PolyA inh: inactive; CHT PAM: inactive; CHT activ conf: 19; HEK293 MP dye: inactive

How did CCOC(=O)CC1C(=O)NCCN1C(=O)c1cc2c(=O)n3cccc(C)c3nc2s1 (stereo not given) do in these assays?
T cruzi inh: inactive; CHT inh: inactive; PolyA inh: inactive; CHT PAM: 6.8; CHT activ conf: 17; HEK293 MP dye: -37

How did C=CCOC(=O)c1cn(CC)c2nc(C)ccc2c1=O do in these assays?
T cruzi inh: inactive; CHT inh: inactive; PolyA inh: inactive; CHT PAM: 10; CHT activ conf: 73; HEK293 MP dye: -67

How did Cc1ccc(C(c2nnnn2C2CCCCC2)N(C)C2CCCCC2)cc1 (stereo not given) do in these assays?
T cruzi inh: inactive; CHT inh: inactive; PolyA inh: inactive; CHT PAM: inactive; CHT activ conf: inactive; HEK293 MP dye: inactive

How did Cc1nn(CC(C)C)c2sc(C(=O)NC3CC(C)(C)NC(C)(C)C3)cc12 do in these assays?
T cruzi inh: inactive; CHT inh: inactive; PolyA inh: inactive; CHT PAM: inactive

How did c1ccc(NCc2nc3ccccc3n2CCOc2ccccc2)cc1 do in these assays?
T cruzi inh: inactive; CHT inh: inactive; PolyA inh: inactive; CHT PAM: inactive

How did CC1CCCCN1C(=O)CSc1nc(C2CC2)nc2ccccc12 (stereo not given) do in these assays?
T cruzi inh: inactive; CHT inh: inactive; PolyA inh: inactive; CHT PAM: inactive

How did CC(C)(C)C(CN1CCCC1)OC(=O)c1ccccc1 (stereo not given) do in these assays?
T cruzi inh: inactive; CHT inh: inactive; PolyA inh: inactive; CHT PAM: inactive

Results for Cc1cc(S(=O)(=O)c2ccc([N+](=O)[O-])cn2)ccc1Br ?
T cruzi inh: inactive; CHT inh: inactive; PolyA inh: inactive; CHT PAM: inactive

How did CN1CCN(c2nc3c(c(=O)[nH]c(=O)n3C)n2CCCSc2nnnn2-c2ccccc2)CC1 do in these assays?
T cruzi inh: inactive; CHT inh: inactive; PolyA inh: inactive; CHT PAM: 6.59; CHT activ conf: 47.3; HEK293 MP dye: -49.4

What do the screens show for `CCn1cc(C(=O)OCC(=O)OC2CC(C)CCC2C(C)C)c(=O)c2ccc(C)nc21` (stereo not given)?
T cruzi inh: inactive; CHT inh: inactive; PolyA inh: inactive; CHT PAM: inactive; CHT activ conf: 31; HEK293 MP dye: inactive

Results for COc1ccc2nc(C)cc(N3CCN(c4ccccc4)CC3)c2c1 ?
T cruzi inh: inactive; CHT inh: inactive; PolyA inh: inactive; CHT PAM: inactive

How did Cc1nnc2c(SC(C)C)nc3ccccc3n12 do in these assays?
T cruzi inh: inactive; CHT inh: inactive; PolyA inh: inactive; CHT PAM: inactive

How did COc1ccccc1C1c2[nH]c3ccccc3c2C[C@H]2C(=O)N(C3CCN(Cc4ccccc4)CC3)CC(=O)N12 (stereo not given in full) do in these assays?
T cruzi inh: inactive; CHT inh: inactive; PolyA inh: inactive; CHT PAM: inactive

Results for COc1cc(-c2noc(C)c2C#Cc2ccccn2)cc(OC)c1OC ?
T cruzi inh: inactive; CHT inh: inactive; PolyA inh: inactive; CHT PAM: 9.5; CHT activ conf: 30; HEK293 MP dye: inactive

How did O=C(c1ccco1)N(CCC(c1ccccc1)c1ccco1)Cc1ccccc1 (stereo not given) do in these assays?
T cruzi inh: inactive; CHT inh: inactive; PolyA inh: inactive; CHT PAM: 6.41; CHT activ conf: 39.9; HEK293 MP dye: inactive

How did Cc1cc(OCCCN2CCCC2)ccc1Cl do in these assays?
T cruzi inh: inactive; CHT inh: inactive; PolyA inh: inactive; CHT PAM: inactive

What do the screens show for `O=C(Nc1ccccc1C(=O)O)c1ccc(Cl)c(S(=O)(=O)N2CCOCC2)c1`?
T cruzi inh: inactive; CHT inh: inactive; PolyA inh: inactive; CHT PAM: inactive

What do the screens show for `COc1ccc2c(c1)c1c3n2CCN(C)C3=NCC1`?
T cruzi inh: inactive; CHT inh: inactive; PolyA inh: inactive; CHT PAM: inactive; CHT activ conf: 53; HEK293 MP dye: -60

How did CCCc1nc2ccccc2c(C(=O)OC(C)C(=O)NCc2ccc3c(c2)OCO3)c1CC (stereo not given) do in these assays?
T cruzi inh: inactive; CHT inh: inactive; PolyA inh: inactive; CHT PAM: 7.7; CHT activ conf: 36; HEK293 MP dye: inactive

What do the screens show for `CCOC(=O)C[C@H]1c2cc(C(F)(F)F)ccc2S(=O)(=O)N1Cc1ccccc1`?
T cruzi inh: inactive; CHT inh: inactive; PolyA inh: inactive; CHT PAM: inactive; CHT activ conf: inactive; HEK293 MP dye: inactive

Results for COc1cc(/C=C2\SC(=Nc3ccccc3)NC2=O)cc(Cl)c1O ?
T cruzi inh: inactive; CHT inh: inactive; PolyA inh: inactive; CHT PAM: inactive

How did CCC(C)NC(=O)CCC(=O)Nc1ccc2nc(N3CCOCC3)cc(C)c2c1 (stereo not given) do in these assays?
T cruzi inh: inactive; CHT inh: inactive; PolyA inh: inactive; CHT PAM: 7.9; CHT activ conf: 59; HEK293 MP dye: -59

Results for O=C(Nc1ccc(-n2cnnn2)cc1)C1CCCCC1 ?
T cruzi inh: inactive; CHT inh: inactive; PolyA inh: inactive; CHT PAM: 9.1; CHT activ conf: 35; HEK293 MP dye: -33

How did C=CCn1cc(C(=O)NCCCOCC)c(=O)c2cc(S(=O)(=O)N(CC)CC)ccc21 do in these assays?
T cruzi inh: inactive; CHT inh: inactive; PolyA inh: inactive; CHT PAM: inactive
